{"source": "ChEMBL document CHEMBL3739264", "about": "“Synthesis and bio-evaluation of novel quinolino-stilbene derivatives as potential anticancer agents” (Bioorg Med Chem, 2015)", "key": {"MDA-MB-231": {"system": "MDA-MB-231", "experiment": "Cell cycle arrest in human MDA-MB-231 cells assessed as accumulation at sub-G1 phase at 6 uM after 12 hrs by flow cytometry analysis relative to control", "format": "functional", "summary_of_the_method": "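Cells seeded overnight at about 1 × 10^6 per plate, treated next morning, and harvested at set times. Fixed in 75% ethanol at -20°C for 12-24 h, then stained 1 h in PBS with 0.3% NP-40, 100 µg/ml RNase A and 100 µg/ml propidium iodide. Phase distribution read from DNA content by flow cytometry against sham-treated cells.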"}, "[1]": {"experiment": "Cell cycle arrest in human MCF10A cells assessed as accumulation at sub-G1 phase at 6 uM after 12 hrs by flow cytometry analysis relative to control", "format": "functional, cell-based", "conditions": "MCF-10A", "summary_of_the_method": "(§1)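 About 1 × 10^6 cells per plate seeded overnight, then treated with compound and harvested at set times. Cells fixed in 75% ethanol at -20°C for 12-24 h and stained 1 h with 100 µg/ml PI, 100 µg/ml RNase A and 0.3% NP-40 in PBS. DNA content measured by flow cytometry; phase fractions compared with sham-treated cells.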"}, "[2]": {"experiment": "Cell cycle arrest in human MCF10A cells assessed as accumulation at S phase at 6 uM after 72 hrs by flow cytometry analysis relative to control", "format": "functional, cell-based", "conditions": "MCF-10A", "summary_of_the_method": "as §1"}}, "data": [{"smiles": "FC(F)(F)c1cccc(/C=C\\c2cc3ccccc3nc2Cl)c1", "values": [{"measurement": "Activity", "setting": "MDA-MB-231", "result": 8.5, "unit": "%"}, {"measurement": "Activity", "setting": "[1]", "result": 3.4, "unit": "%"}, {"measurement": "Activity", "setting": "[2]", "result": 12.1, "unit": "%"}]}]}
